Measured values from ChEMBL document CHEMBL4513216, “Probing the Open Global Health Chemical Diversity Library for Multistage-Active Starting Points for Next-Generation Antimalarials” (ACS Infect Dis, 2020).

Test: Toxicity liver stage against HepG2, at 10uM
Assay type: cell-based
Set-up: test concentration 10 uM, cell line HepG2-A16-CD81EGFP
Details: human, HepG2-A16-CD81EGFP cells; read-out: INHIBITION
In short: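 Uninfected HepG2-A16-CD81EGFP cells, 3 × 10^3 per well, 1536-well, plated on prespotted compound at 10 μM final, parasite-free screening media added to match infected plates; puromycin 10 μM positive, DMSO 0.5% negative; run in parallel with 48 h PbLuc assay at 37 °C, 5% CO2; viability by CellTiter-Glo luminescence, normalized to controls.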

Point of comparison: Cc1nc(CN(C)C2CCCN(c3ccccc3)C2)no1 (configuration not stated), cytotoxicity at 10 µM -6.9%. Against it:
- COc1cccc(C(=O)Nc2ccc(OC3CCN(C)CC3)cc2)c1 — higher, -6.88%
- Cc1nnc([C@@]23CCO[C@@H]2CCN(Cc2nccs2)C3)o1 — lower, -104%
- Cc1[nH]ncc1C(=O)NCC1CCC2(CC1)OCCO2 — lower, -8.2%
- CCN1CCN(C(=O)C(C)SC)CC1 (configuration not stated) — higher, 11.4%
- COC1CN(C(=O)OCC(C)C)CCC(=O)N(C)c2ccccc21 (configuration not stated) — higher, -0.321%
- O=C1OCCN1c1cccc(CNCc2cc(F)ccc2F)c1 — higher, 25.3%
- CCOC(=O)CNC(=O)N1CCOC(Cc2ccc(OC)cc2)C1 (configuration not stated) — lower, -7.99%
- CCc1ncncc1C(=O)N1CCCN(Cc2ccc(C#N)cc2)CC1 — higher, -2.91%
- COC(=O)c1cccc(CNC(=O)NCCC(F)(F)F)c1 — higher, -0.247%
- CC(C)(C)c1nnc(CN2CCN(S(C)(=O)=O)CC2)o1 — higher, -4.32%
- COc1ccc(NCC(=O)NCC(=O)N2CCCC2)c(C(F)(F)F)c1 — higher, 6.78%
- Cc1cc(C[C@@H]2COC[C@H]2NCc2ccc(Br)s2)on1 — higher, 3.6%
- c1csc(CN2CCCC3(COCCN(c4cnccn4)C3)C2)c1 (configuration not stated) — lower, -68.7%
- CC(C(=O)NCCCN1CCOCC1)n1cncn1 (configuration not stated) — higher, 1.4%
- CN(C)C(=O)CN1CCN(C(=O)C2CSc3ccccc3O2)CC1 (configuration not stated) — higher, 1.84%
- O=C(NCC1(c2cccs2)CCCCC1)N1CCOC(CO)C1 (configuration not stated) — higher, 0.75%
- CNC(=O)c1cccc(CC2COCCN(Cc3ccc(C)o3)C2)n1 (configuration not stated) — higher, 0.166%
- Cn1cc(CN2CCOC3(CCCN(c4cccc(F)c4)C3)C2)cn1 (configuration not stated) — lower, -77.1%
- CCN(C)S(=O)(=O)c1c(F)cc(NC(C)=O)cc1F — lower, -40.7%
- CN1CCN(C(=O)[C@@H]2CCO[C@@H]3CCN(c4ncccn4)C[C@@H]32)CC1 — higher, -4.96%
- Cc1cnn(CCNCc2ccc(OCc3ccccn3)cc2)c1 — higher, 0.686%
- CNC(=O)c1ccc(C2CN(C(=O)c3cncs3)CCO2)nc1 (configuration not stated) — higher, -2.7%
- COCCN1CCC(NCc2cc(F)ccc2F)C1 (configuration not stated) — lower, -21.9%
- Cc1ccc(CNC2CC3(CCN(CCO)CC3)c3ccccc32)s1 (configuration not stated) — lower, -108%
- CC(c1ccco1)N(C)C(=O)NCCOc1ccc(C#N)cc1 (configuration not stated) — higher, -2.98%
- CCS(=O)(=O)N1C[C@H]2CN(Cc3ccc(OC)cc3)C(=O)[C@H]2C1 — higher, -1.34%
- CCc1nc(CN2CCCN(C(=O)CCOC(C)C)CC2)cs1 — lower, -17.3%
- Cc1nn(C)c(C)c1CCn1cncc1-c1ccc2c(c1)CC(C)N2C (configuration not stated) — higher, -0.168%
- COCCN1CC[C@@H]2CN(Cc3nccn3C)C[C@@H]2C1 — lower, -76.5%
- COc1ccc(CC2CCCN2CCCC#N)cc1 (configuration not stated) — lower, -54.7%
- CCCSc1ccccc1NC(=O)N1CCC(N2CCSCC2)CC1 — higher, -4.73%
- Cn1cc(C(=O)NCc2ccc(OC3CCCCC3)nc2)ccc1=O — higher, 28.8%
- CCCN1CCC(c2nc3ccc(-c4ccccc4)cn3n2)CC1 — lower, -129%
- Cc1cc(=O)c(C(=O)N(C)Cc2ccc(Cl)c(F)c2)c[nH]1 — higher, 9.39%
- Cc1cc(Br)c(O)c(-c2nc(N3CCCCC3)sc2C)c1 — lower, -7.13%
- Cc1cc(C(=O)N2CCCC(c3ccc(C(=O)O)cc3)C2)c(C)o1 (configuration not stated) — higher, 11.8%
- C/N=C1\c2cc3cc(OC)ccc3n2CCN1C — lower, -10.1%
- COc1ccc(NC(=O)C2CC(=O)N(C)C2)cn1 (configuration not stated) — lower, -16.5%
- CC(C)N1CCc2c(C#N)c(NCc3ccco3)n3cnnc3c2C1 — higher, -2.02%
- Cc1nc(N(C)C)nc(C)c1NS(=O)(=O)c1ccccc1Cl — higher, 4.22%
- O=C(NCCN1CCCCC1)c1ccn(-c2ccc(F)cc2)n1 — lower, -8.05%
- CCOc1ccccc1CC(=O)N1C[C@H](C2CC2)[C@@H](N)C1 — higher, -2.45%
- Cc1nonc1CN(C)c1nc(-c2ccco2)nc2c1CCN(C)CC2 — higher, -0.274%
- CCOCCCn1c(NC(=O)c2cnn(C)c2)nc2ccccc21 — lower, -12.1%
- CSc1ncc(C(=O)NCCn2nccc2C)cn1 — higher, 2.86%
- COCc1nn(Cc2ccc(Cl)s2)c(=O)o1 — higher, 1.97%
- CN(CCn1cncc1-c1cnc(N2CCOCC2)nc1)C1CCCC1 — higher, 7.25%
- CN1CCCCC12Cc1ccccc1CN(C(=O)c1ccccc1)C2 (configuration not stated) — higher, 7.44%
- O=C(N1CCCC1)N1CCC2(CC1)COCCN(Cc1cccnc1)C2 — lower, -77.3%
- CC(C)NC(=O)N1CCC2(C1)CN(c1ccsc1)C(=O)CN2C (configuration not stated) — higher, 1.18%
- O=C1CN(c2ccc(CNC(=O)NCc3ccoc3)cc2)CCN1 — higher, -1.28%
- C[C@@H]1CN(C(=O)c2ccccc2F)C[C@]12CCN(CCN(C)C)C2=O — higher, 3%
- CC(C)c1noc(CN2CCN(C(=O)c3cc(Cl)ccc3F)CC2)n1 — higher, -6.8%
- CCN(CC)C(=O)CN1CCC(c2nc(C)c3c(n2)N(C)CCC3)CC1 — higher, 4.14%
- CN(CCS(=O)(=O)c1cc(Cl)ccc1Cl)CC(=O)Nc1cccc(F)c1 — higher, 13.9%
- COCCN1CCC(NCc2c(C)nn(C)c2N(C)C)CC1 — higher, -2.11%
- O=C(c1cscn1)N1CCc2ncc(CN3CCOCC3)n2CC1 — lower, -75.6%
- CNS(=O)(=O)CC1CCCN1C(=O)c1cccc(Cl)c1 (configuration not stated) — higher, -1.5%
- CC(C)(Cn1cnc(-c2ccccc2)c1-c1ccco1)N1CCOCC1 — lower, -38.8%
- CCCN1CCN(Cc2cn(CCC(N)=O)c3ccccc23)CC1 — higher, 4.7%
- Cc1ccccc1N(CC(=O)NCCc1nnc2n1CCC2)S(C)(=O)=O — higher, -0.69%
- COCCNC(=O)c1ccnn1-c1ccc2ccccn12 — higher, 8.28%
- Cc1nc(CNC(C(=O)N2CCOCC2)C(C)C)no1 (configuration not stated) — higher, 5.76%
- c1cc(CCN2CCC(c3n[nH]c(C4CC4)n3)CC2)ccn1 — higher, 3.39%
- Cc1cnn(CC2CCCN2Cc2coc(-c3cccs3)n2)c1 (configuration not stated) — higher, -3.01%
- Cc1nn(C(C)C)c(C)c1NC(=O)c1ccncc1 — lower, -17.3%
- CCN(Cc1nc2c(cnn2C)c(=O)[nH]1)Cc1ccccc1Cl — lower, -22.7%
- Cc1ccc(CNC(c2ccccc2)c2nccn2C)cc1C (configuration not stated) — higher, 0.323%
- CCC(=O)N1CCCC(c2ncc3c(n2)CCN(C)C3)C1 (configuration not stated) — lower, -8.77%
- CCCOc1ccc(CN)c(OC(F)F)c1 — lower, -41.7%
- CNC(=O)CN1CCC(CN(C)CCSc2ccccc2)CC1 — higher, -0.488%
- O=C(Cc1ccc2c(c1)CCCC2)Nc1cccnc1N1CCSCC1 — higher, 11.4%
- Cc1ccc(N2CC[C@H]3CN(C(=O)c4ccn(C)n4)C[C@H]3C2)nn1 — lower, -102%
- Cc1nc(C2(NC(=O)NCc3cc(C#N)ccc3F)CCCC2)no1 — higher, -4.2%
- O=C1CCC2(CCN(Cc3cscn3)CC2)CN1CCCO — higher, -5.26%
- CCCOC(C)Cn1ccc2[nH]c(=O)c(C#N)cc2c1=O (configuration not stated) — higher, 7.39%
- Fc1ccccc1CN1CCC(c2noc(-c3ccccn3)n2)CC1 — higher, -1.39%
- CCc1cc(N2CCCC(CC)(C(=O)O)C2)nc(N2CCOCC2)n1 (configuration not stated) — higher, 0.701%
- Cc1cc(=O)n(C)cc1NC(=O)Cc1cc(F)ccc1F — lower, -11.4%
- COc1cccc(C(=O)NS(=O)(=O)c2cncc(Br)c2)c1OC — higher, 0.684%
- Cc1ccc(NC(C)C(=O)N(C)Cc2cccc(F)c2)cc1C(N)=O (configuration not stated) — higher, 11.4%
- O=C(c1cnc(NCCC2CCCO2)c(Cl)c1)N1CCOCC1 (configuration not stated) — higher, 7.74%
- CCO[C@@H]1CCN(C(=O)c2ccc[nH]2)[C@@H]1Cc1cccnc1 — lower, -80.2%
- O=C(NCCS(=O)(=O)N1CCc2ccccc21)c1c(O)cc(F)cc1F — higher, 0.217%
- Cc1cc2ccccc2n1CCC(=O)NCc1ncc[nH]1 — higher, 4.37%
- COCC(C)NCc1nc(-c2ccc(C)cc2)c(-c2ccccn2)[nH]1 (configuration not stated) — higher, -3.81%
- CN1CCCN(C(=O)NCCNc2cnccn2)CC1 — higher, -3.4%
- NS(=O)(=O)c1cnn(-c2ccc(NC(=O)C3CCCCC3)cn2)c1 — higher, 2.27%
- Cc1ccc(CN2Cc3nccn3CC(Cn3cncn3)C2)s1 (configuration not stated) — lower, -141%
- Cc1cc(C)cc(C(=O)N2CCCC3(CCCC(=O)N3C)C2)c1 (configuration not stated) — higher, 5.06%
- Cc1cnc(C)c(N2CCN(CC3CCCO3)CC2)n1 (configuration not stated) — higher, 5.82%
- COc1cc(CNC(C)c2ccc(F)c(F)c2)cc2c1OCCO2 (configuration not stated) — higher, -1.58%
- O=C(O)C1(Cc2ccc(F)cc2F)CCCN(Cc2ccccn2)C1 (configuration not stated) — higher, 7.65%
- O=C(NCC1CCOC1)c1ccc(OCC(F)(F)F)nc1 (configuration not stated) — higher, -5.64%
- c1ccc(CCN2CCN(C3CCOC4(CCOCC4)C3)CC2)cc1 (configuration not stated) — higher, -3.79%
- CC(Nc1cccc(F)c1C#N)c1cccc(S(N)(=O)=O)c1 (configuration not stated) — higher, 12.8%
- CN1CCCC1CCn1ccnc1-c1ccc2ccccc2n1 (configuration not stated) — higher, 0.0773%
- O=C([C@H]1CCCO1)N1CCc2ncc(CN3CCOCC3)n2CC1 — lower, -72.3%
- CCC(=O)N1CC[C@@H](c2ccc3ccccc3c2)[C@H](O)C1 — lower, -11.4%
- COC(=O)CC(NC(=O)CCn1cccn1)c1ccc(C)cc1 (configuration not stated) — higher, 3.28%
- O=C(NCC(F)F)c1cc(-c2ccccc2)nc2ncnn12 — higher, -3.37%
- N#Cc1cccnc1N1CCC(C2CCCCCN2C(N)=O)CC1 (configuration not stated) — higher, -2.51%
- CSCC[C@H](NC(C)=O)c1nc(CCc2ccccc2)n[nH]1 — higher, 5.08%
- COc1cc(C)cc(C(C(=O)O)N(C)Cc2cnn(C)c2)c1OC (configuration not stated) — higher, 7.87%
- CCOC(=O)c1cccc(N2CCCC3(CCC(=O)N(C4CC4)C3)C2)n1 (configuration not stated) — higher, -1.38%
- COCCNC(=O)c1ccc(C)c(-n2cccc2)c1 — higher, -3.06%
- Cc1ccc2c(c1)C1(CC(=O)Nc3[nH]ncc31)C(=O)N2C (configuration not stated) — higher, -1.6%
- CCOCCN1CCN(CCc2nc3ccccc3c(=O)[nH]2)CC1 — higher, 4.12%
- CC(=O)N(C)CCCc1cc(-c2ccccc2)no1 — lower, -7.16%
- Cc1noc(-c2cccnc2N(C)Cc2cc(C)on2)n1 — higher, -5.1%
- O=C(CC1CCCC1)NCCS(=O)(=O)N1CCN(c2ncccn2)CC1 — higher, -1%
